Sequences and labels used below:
B1: tRNA (parent)
chain: GUUCCGUUGGCGUAAUGGUAACGCGUCUCCCUCCUAAGGAGAAGACUGCGGGUUCGAGUCCCGUACGGAACG

Variants at the floor of the assay were thinned out. Some results are limits rather than exact numbers.

This series covers variants of B1. Kind of series: yeast fitness relative to wild type (ratio to wild type); higher = fitter; tRNA-Arg(CCU), competitive growth, 37 C, YPD. The method in brief:
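Variants of the tRNA-Arg(CCU) gene, chemically synthesised with a 3% per-site mutation rate at 69 sites, were placed at the native genomic locus in Saccharomyces cerevisiae. The pooled strains were competed in YPD at 37°C for 24 hours in six parallel replicates. Gene amplicons from the start population and from each end population were read by 100-nucleotide paired-end sequencing. Darwinian fitness relative to wild type came from changes in genotype frequencies; genotypes needed ≥ 100 starting reads, and estimates < 0.5 were set to 0.5.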
For the variant GUUUCGUUGGCGUAAUGGUAACGCGUCUCCCUCCUAAGGAGAAGAAUGCAGGUUCGAGUCUUGUACGGAACG [C4U C46A G50A C61U C62U], the yeast fitness worked out at 1.09. Then GUUUCGUUGGCGUAAUGGUAACGCGUCUCCCUCCUAAGGAGAAGAGUGCGGGUUUGAGUCCCGUACGGAACG [C4U C46G C55U], with 0.576; and GUUUCGUUGGCGUAAUGGUAACGCGUCUCCCUCCUAAGGAGAAGACUGCGGGUUUGAGUCUCGUACGGAACG [C4U C55U C61U], with 0.673; and GUUUCGUUAGCGUAAUGGUAAGGCGUCUCCCUCCUAAGGAGUAGACUGCGGGUUCGAGUCCCGAACAGAACG [C4U G9A C22G A42U U64A G67A], with 0.58.

GUUUCAUUGGCGUAAUGGUAACGCGUCUCCCUCCUAAGGAGCAGACUGCGGGUUCGAGUCCCGUAUGGAACG [C4U G6A A42C C66U]: the yeast fitness was at most 0.5. Consider GUUUCGUUGGCGUAAUGGUAACGCGUCUCCCUCCUAAGGAGAAGACUGCGGGUUCGAGUCACGUACGGAACG [C4U C61A], for which the yeast fitness was determined as 0.667. For the variant GUUUCGUUGGCGUAAUGGUAACGCGUCUCCCUCCUAAGGAGAAGACUGCGGGUUCGAGUCGCGUACGGAACG [C4U C61G], the yeast fitness was 0.63. Then GUUUCGUUAGUGUAAUGGUAACGCGUCUCCCUCAUAAGGAGAAGACUGCGGGUUAGAGUCCCGUCCGGAACG [C4U G9A C11U C34A C55A A65C], with at most 0.5; and GUUUCGUUGGCGUAAUGGUAACGCGUCUCCCUCCUAAGGAGAAGACUGCGGGUUAGAGUCCCGAUCGGAACG [C4U C55A U64A A65U], with at most 0.5; and GUUUCGUUGGCGUAAUGGUAACGCGUCUCCCUCCUAAGGAGAAGACUGCGGGUUCGAGUCCCGUAUGGACCG [C4U C66U A70C], with 0.83. Then GUUUCGUUGGCGUAAUGGUAACGCGUCUCCCUCCUAAGGAGAAGACUGCGGGUUCGAGUCGGGUACGGAACG [C4U C61G C62G], with at most 0.5.

In the case of GUUUCGUUGGCGUAAUGGUAACGCGUCUCCCUCCUAAGGAGAAGACUGCGGGUUCGAGUCGAGUACGGAACG [C4U C61G C62A], the yeast fitness was at most 0.5. GUUUCGUUAGCGUAAUGGUAACGCGUCUCCCUGCUAAGGAGAAGACUGCGGGUUCGAGUCCCGUACAGAACG [C4U G9A C33G G67A]: the yeast fitness was at most 0.5.

Turning to GUUUCAUUGGCGUCAUGGUAACGCGUCUCCCUCCUAAGGAGAAGACUGCGGGUUCGAGUCCCGUCCGGAACG [C4U G6A A14C A65C], the yeast fitness was at most 0.5.

For the variant GUUUCGUUAGCGUAAUGGUAACGCGUCUCCCUCCUAAGGAGAAGACUGCGGGUUCGAGUCCCGUACGAAACG [C4U G9A G68A], the yeast fitness worked out at 0.968.

On to GUUUCGUUGGCGUAAUGGUAACGCGUCUCCCUCCUAAGGAGAAGAUUGCGGGUUCGAGUCCUGUACGGAACG [C4U C46U C62U], for which the yeast fitness came out at 0.806. Then GUUUCGUUGGCGUAAUGGUAACGCGUCUCCCUCCUAAGGAGAAGACUGCGGGUUCGAGUCCAGUACGGAACG [C4U C62A], with 0.85.

As to GUUUCGUUGGCGUAAUGGUAACGCGUCUCCCUCCUAAGGAGAAGACUGCGGGUUCGAGUCCUGUACGGAACG [C4U C62U], the yeast fitness came out at 0.992.

Turning to GUUUCGUUGGCGUAAUGGUAACGCGUCUCCCUCCUAAGGAGAAGACUGCGGGUUCGAGUCCGGUACGGAACG [C4U C62G], the yeast fitness worked out at 0.808. Then GUUUCAUUGGCGUAAUGGUAACGCAUCUCCCCCCUAAGGAGAAGACUGCGGGUUCGAGUCCCGUACGGAACG [C4U G6A G25A U32C], with at most 0.5; and GUUUCAUUGGCGUAAUGGUAACGCGUCUCCCUCCUAAGGAGAAGACUGCGGGUUCGAGUCCGGUACGGAACG [C4U G6A C62G], with 0.54. With GUUUCGUUGGCGUAAUGGUAACGCGUCUCCCUCCUAAGGAGAAGACUGUGGGUUCGAGUCGCGUACGGAACG [C4U C49U C61G], the yeast fitness was determined as 0.594. For the variant GUUUCGUUGGCGUAAUGGUAACGCGUCUCCCUCCUAAGGAGAAGACUGCGGGUUUGAGGCCCGUACGGAACG [C4U C55U U59G], the yeast fitness came to 0.587.

On to GUUUCCUUGGCGUUAUGGUAACGGGUCUCCCUCCUAAGGAGAAGACUGCGGGUUCGACUCCCGUACGGAACG [C4U G6C A14U C24G G58C], for which the yeast fitness came to 0.531. For the variant GUUUCAUUGGCGUAAUGGUCACGCGUCUCCCUCCUAAGGAGAAGACUGCGGGUUCGAGUGCCGUUCGGGACG [C4U G6A A20C C60G A65U A69G], the yeast fitness is at most 0.5. As for GUUUCGUUGGCGUAAUGGUAACGCGUCUCCCUCCUAAGGAGAAGACUGCGGGUUCGAGUCCCGUAGGGAUCG [C4U C66G A70U], the yeast fitness is 0.608. As to GUUUCAUUGGCGUAAUGGUAACGCGUCUCCCUCCUCAGGAGAAGAUUGCGGGUUCGAGUCCCGUACGGAACG [C4U G6A A36C C46U], the yeast fitness was at most 0.5.

Consider GUUUCGUUGGCGUAAUGGUAACGCGUCUCCCUCUUAAGGAGAAGACUGCGGGUUCGAGACCCGUACGGAACG [C4U C34U U59A], for which the yeast fitness was at most 0.5. GUUUCGUUGGCGUAAUGGUAACGCGUCUCCCUCCUAAGGAGAAGACUGGGGGUUCGAGUCCCGUACGGAACG [C4U C49G]: the yeast fitness amounted to 0.874. As to GUUUCGUUGGCGUAAUGGUAACGCGUCUCCCUCCUAAGGAGAAGACUGCGGGUUGGAGUCCCGUGCGGAACG [C4U C55G A65G], the yeast fitness was at most 0.5. GUUUCGUUGGCGUAAUGGUAACGCGUCUCCCUCCUAAGGAGAAGACUGCGGGUUCGAGUGCCGUACGGAACG [C4U C60G]: the yeast fitness stood at 0.671.

GUUUCGUUGGCGUAAUGGUAACGCGUCUCCCUCCUAAGGAGAAGACUGCGGGUUCGAGUACCGUACGGAACG [C4U C60A]: the yeast fitness came to 0.532. With GUUUCCUUGGCGUUAUGGUAACGGGUCUCCCUCCUAAGGAGAAGACUGCGGGUUCGAGUCCCGUAUGGAACG [C4U G6C A14U C24G C66U], the yeast fitness was at most 0.5. For GUUUCGUUGGCGUAAUGGUAACGCGUCUCCCUCCUAAGGAGAAGACUGUGGGUUCGAGUCCCGAACGGAACG [C4U C49U U64A], the yeast fitness is 0.589. Then GUUUCGUUGGCGUAAUGGUAACGCGUCUCCCUCCUAAGGAGAAGACUGGCGGUUCGAGUCCCGUACGGAACG [C4U C49G G50C], with at most 0.5; and GUUUCCUUGGCGUCAUGGUAACGGGUCUCCCUCCUAAGGAGAAGCCUGCGGGUUCGCGUCUCGUACGGAACG [C4U G6C A14C C24G A45C A57C C61U], with at most 0.5. As to GUUUCGUUGGCGUAAUGGUAACGCGUCUCCCUCCUAAGGAGAAGACUGCGGGUUUGUGUCCCGUACGGAACG [C4U C55U A57U], the yeast fitness was 0.536. Consider GUUUCGUUAGCGUAUUGGUCACGCGUAUCCCUCCUAAGGAGAAGACUGCGGGUUCGAGUCCCGUUCGGAACG [C4U G9A A15U A20C C27A A65U], for which the yeast fitness was determined as 0.768.

The record behind these values is the RNAGym collection of RNA variant scans (doi:10.1126/science.aae0568).
